The values below come from PubChem BioAssay AID2152 (The Scripps Research Institute Molecular Screening Center, 2009).

Each structure is given as a SMILES string. Out of some 2,300 compounds screened, about 25 (1%) were called active. Many of the other results were omitted from the sample, so actives are more common in it than they were. Values without a mark were called inactive.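 How the source made its calls: active means mean inhibition over three replicate wells above the hit threshold derived in the earlier primary screen (cut at about 45% in these data); inactive means the rest.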

This experiment has as its system Hepatitis C virus core protein (core106 dimerization). Briefly: inhibitors of HCV core protein dimerization, confirmation, biochemical, TR-FRET, triplicate (AID 2152).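 Further: 0% = DMSO wells and 100% = unlabelled core106 competitor control.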 To be noted: TR-FRET GST-/Flag-core106 dimerization, HTRF; at 5 µM; stronger effect = higher value. In short, it runs like this: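 Test system – GST- and Flag-tagged HCV core106 peptides, dimerization via antibody TR-FRET · Amount – 17 nM Flag- plus 13.5 nM GST-core106 · Schedule – 4 h incubation, 22.5 °C · Compound dosing – one 5 µM dose, 0.5% DMSO · Detection – TR-FRET, 340 nm excitation, 671/617 nm emission · Reagent – Eu(K)-anti-GST plus XL665-anti-FLAG antibodies · Read-out basis – percent inhibition from emission ratio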
(In general: In TR-FRET formats the signal depends on donor and acceptor labels being close together.)
A word on the inhibition: it is the relative decrease from the control value, in per cent. For `N#CC1=C(N)SC(N)=C(C#N)C1CCc1ccccc1`, the inhibition is -1.8%.

As for `Cc1ccc(-c2cc(C(F)F)n3ncc(C(=O)Nc4c(C)nn(Cc5ccccc5Cl)c4C)c3n2)cc1`, the inhibition is 0.26%.

Consider `CCOC(=O)c1nn(-c2ccccc2C)c2nc(-c3ccc(Cl)cc3)c(C#N)c(=O)n12`, for which the inhibition is 3.54%.

On to `CC(C)Cn1c(-c2ccccc2)nc(=S)c2c1CCCC2`, for which the inhibition is 2.05%.

For the compound `O=C(OCC(=O)N1CCN(C(=O)c2ccco2)CC1)c1cc(-c2ccco2)nc2ccccc12`, the inhibition was 30.6%.

`COc1ccc(C(=O)N/N=C(\C)c2ccc3c(c2)C2C=CCC2C(c2ccccc2)N3)cc1` (configuration not stated): the inhibition was 1.09%.

Take `O=c1[nH]c(C(Cl)Cl)nc2sc3c(c12)CCN(Cc1ccccc1)C3`: the inhibition is 14.3%.

For the compound `O=C(COc1ccccc1)Nc1ccc(-c2nnc(-c3ccco3)o2)cc1`, the inhibition was 21.3%.

For the compound `CC1=C(C#N)C(=O)N(C2CCS(=O)(=O)C2)C(=O)/C1=C\c1ccco1` (configuration not stated), the inhibition was 56.2% (active).

As to `O=C(Nc1ccc(Cl)c(Cl)c1)Nc1nnc(-c2ccncc2)s1`, the inhibition is 38.8%.

As for `CCCc1nc2sc3c(SCC(=O)NCc4ccco4)ncnc3c2c2c1CCC2`, the inhibition was 15.9%.

Regarding `COc1ccc(OC)c(-c2csc(NC(=O)CSc3ccc([N+](=O)[O-])cc3)n2)c1`, the inhibition was -0.57%.

As to `COc1ccc(/C=C2\SC(=S)N(NC(=O)c3csc4c3CCCC4)C2=O)cc1`, the inhibition is -8.8%.

As to `O=C(COC(=O)C1c2ccccc2Oc2ccccc21)Nc1ccc2c(c1)OCO2`, the inhibition was -1.06%.

For the compound `CCOc1cc(/C=C2\C(=O)N(c3nc(-c4ccc(Br)cc4)cs3)N=C2c2ccccc2)ccc1O`, the inhibition is 58.1% (active).

Regarding `O=C(Nc1ccccc1)c1ccc(Nc2c([N+](=O)[O-])cc([N+](=O)[O-])c3ccccc23)cc1`, the inhibition is 1.02%.

For `O=C(Cn1cnc2sc(-c3ccccc3)cc2c1=O)NCc1ccco1`, the inhibition is 3.55%.

For the compound `CCOc1ccccc1C1C(C#N)=C(N)SC(N)=C1C#N`, the inhibition is 1.92%.

For the compound `CCN1C=C(Cc2cccs2)C2=C(C1)C(c1cccs1)C(C#N)=C(N)O2` (configuration not stated), the inhibition was -3.27%.

`COc1ccc(NS(=O)(=O)c2ccc(O)c(NC(=O)c3cc4c(C)nn(-c5ccc(F)cc5)c4s3)c2)cc1`: the inhibition is -2.83%.

`O=C(Nc1ccc(Cl)c([N+](=O)[O-])c1)c1cnccn1`: the inhibition is 6.55%.

In the case of `Cc1ccc(NC(=O)c2cc(-c3ccc(C)o3)nc3ccccc23)cc1`, the inhibition is -0.19%.

Turning to `O=C(c1cc(-c2ccccn2)nc2ccc(Br)cc12)N1CCN(S(=O)(=O)c2ccccc2)CC1`, the inhibition is 17%.

As for `O=C(OCC(=O)c1ccc(Cl)s1)c1cnccn1`, the inhibition is 1.14%.

Regarding `CN(CC(=O)Nc1sccc1C#N)C1CCCCC1`, the inhibition was 6.43%.

`Cc1ccc2nc(/C(C#N)=C\c3ccc(Oc4ccc(C(F)(F)F)cc4[N+](=O)[O-])cc3)[nH]c2c1`: the inhibition is -6.22%.

As for `Cc1ccc(Cc2c(C)nc3nc(SCC(=O)NCCCN4CCCCCC4)nn3c2C)cc1`, the inhibition is 89.8% (active).

As to `O=C(N/N=C/c1ccc(N2CCCCC2)o1)C(O)(c1ccccc1)c1ccccc1`, the inhibition was -3.6%.

In the case of `COc1ccc2c(c1)[nH]c(=O)c1sc3ccccc3c12`, the inhibition was -0.73%.

As for `O=[N+]([O-])c1ccc(Oc2cc(NC3CCCCCCC3)c([N+](=O)[O-])cc2[N+](=O)[O-])cc1`, the inhibition is -0.42%.

As for `O=C(/C=C\c1ccc2c(c1)OCO2)Nc1c2c(nn1-c1ccc(Cl)cc1)CSC2`, the inhibition is -1.47%.

In the case of `CC1=CC(=O)c2c(O)ccc(O)c2C1=O`, the inhibition was 35%.

Consider `CCN(CC)c1ccc(/C=N/NC(=O)Cc2nnc(NC(=O)Nc3ccccc3)s2)cc1`, for which the inhibition was -1.4%.

Consider `COc1ccc(-n2nc3cc(C)c(NC(=S)NC(=O)c4ccccc4C)cc3n2)cc1`, for which the inhibition is 14.3%.

Take `O=C(COC(=O)/C=C/c1ccc(Br)o1)Nc1ccc2[nH]c(=O)[nH]c2c1`: the inhibition was 24.5%.

With `Cc1ccc(N2C(=O)N3[C@H](c4ccc(F)cc4)[C@@H]4C(=O)N(C5CCCCC5)C(=O)[C@@H]4[C@]3(Cc3ccccc3)C2=O)cc1`, the inhibition is -1.83%.

Consider `O=C(O)CCC(=O)N1N=C(c2cccs2)CC1c1cn(-c2ccccc2)nc1-c1ccccc1` (configuration not stated), for which the inhibition is 7.42%.

With `O=C1COc2ccc(C(=O)COC(=O)/C=C/c3ccc(Br)o3)cc2N1`, the inhibition is 35.5%.

Take `O=C1C2C3C=CC(C4CC34)C2C(=O)N1/N=C/c1ccc(-c2ccc(Cl)cc2[N+](=O)[O-])o1` (configuration not stated): the inhibition is -5.46%.

For `CC(=O)Oc1ccc(C(=O)[C@H]2[C@H]3C(=O)N(c4ccccc4)C(=O)[C@H]3[C@@H]3C=CC=NN32)cc1`, the inhibition was -1.31%.

For the compound `CN(C(=O)COC(=O)c1cc(-c2ccco2)nc2ccccc12)C1CCS(=O)(=O)C1` (configuration not stated), the inhibition was 49.6% (active).

Consider `O=c1c2c3nc4ccccc4nc3n(/N=C/c3ccco3)c2ncn1CCC1=CCCCC1`, for which the inhibition is 2.56%.

On to `COC(=O)c1ccc(Oc2coc3cc(OCc4cnn(-c5ccccc5)c4)ccc3c2=O)cc1`, for which the inhibition was -4.6%.

On to `CC1Cc2ccccc2N1Cc1cc(=O)n2ccsc2n1` (configuration not stated), for which the inhibition was 3.14%.

Turning to `CS(=O)(=O)N1CCc2cc(-c3csc(NC(=O)C(c4ccccc4)c4ccccc4)n3)ccc21`, the inhibition was -5%.

On to `COc1ccc(CCNC(=O)c2ccc3c(c2)NC(=O)C(CSCc2cc(C)ccc2C)N3)cc1OC` (configuration not stated), for which the inhibition is 2.87%.

Consider `CCN(CC)c1cc2nc(C)n(Cc3ccccc3)c(=O)c2cc1NC(=O)C1CC1`, for which the inhibition is 3.07%.

Regarding `Cc1ccc2c(c1C)NC(C(=O)O)C1CC=CC21` (configuration not stated), the inhibition was 17.4%.

As to `CN(Cc1ccccc1)C(=O)C1CCN(S(=O)(=O)c2ccc3nc4c(c(C(=O)O)c3c2)CCCC4)CC1`, the inhibition is 3.04%.

For `COc1ccc(C2=NN(C(=O)CSc3nc(=O)n4cccc(C)c4n3)C(c3ccc(C)cc3)C2)cc1` (configuration not stated), the inhibition was 21.8%.

With `CC(C)[C@H](NS(=O)(=O)c1ccccc1)C(=O)OCC(=O)N1N=C(c2ccc(Cl)cc2)CC1c1ccco1` (some centres not stated), the inhibition was -2.37%.

As to `CCOc1cc(/C=N/NC(N)=O)cc(Br)c1OCC(=O)Nc1cccc2ccccc12`, the inhibition was 2.46%.

As for `CC(=O)c1ccc(NC(=O)/C(=C\c2ccccc2)NC(=O)/C=C/c2ccccc2)cc1`, the inhibition was -3.84%.

As for `CC(C)(C)c1nnc2sc(SC/C(O)=C(\C#N)c3nc4ccccc4[nH]3)nn2c1=O`, the inhibition was 0.37%.

Regarding `Cn1c(SCC(=O)Nc2sccc2C#N)nnc1-c1ccccc1`, the inhibition was -0.16%.

For `CCN(CC(=O)Nc1c(F)cccc1F)C(=O)/C=C/c1ccc2ccccc2n1`, the inhibition was 62.5% (active).

As for `Cc1ccc2[nH]c(=O)c(CN(Cc3ccc4c(c3)OCO4)Cc3nnnn3Cc3ccco3)cc2c1`, the inhibition was -2.73%.
